Reference: the RNAGym collection of RNA variant scans (doi:10.1126/science.aae0568)
Variants at the floor of the assay were thinned out.

B1: tRNA (parent)
chain: GUUCCGUUGGCGUAAUGGUAACGCGUCUCCCUCCUAAGGAGAAGACUGCGGGUUCGAGUCCCGUACGGAACG

Variants of: B1
Test: yeast fitness relative to wild type (ratio to wild type); higher = fitter; tRNA-Arg(CCU), competitive growth, 37 C, YPD
Summary of the method: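 Start and end populations of a pooled competition were compared by 100-nucleotide paired-end sequencing of gene amplicons. The Saccharomyces cerevisiae strains carried tRNA-Arg(CCU) gene variants at the native genomic locus, synthesised with a 3% per-site mutation rate at 69 sites, and competed in YPD at 37°C for 24 hours in six parallel replicates. Darwinian fitness relative to wild type was based on the change in genotype frequencies. Genotypes required ≥ 100 starting reads, and estimates < 0.5 were set to 0.5.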
Variant GUUCCGUUGGCGUAAUGGUAACGCAUCUCCCCCCUAAGGAAAAGACUGCGGGUUCAAGUCCCGUACGGAACG [G25A U32C G41A G56A] has a yeast fitness of 0.553.
GUUCCGUUGGCGUAAUGGUAACGCAUCUCCCUCCAUAGGAGAAGACUGCGGGUUCGAGUCUCGUACGGAACG [G25A U35A A36U C61U] gave a yeast fitness of no more than 0.5.
GUUCCGUUGGCGUAAUGGUAACGCAUCUCCCUCCAAAGGAGAAGACUGCGGAUUCGAGCCCCGUAAAGAACG [G25A U35A G52A U59C C66A G67A] gave a yeast fitness of no more than 0.5.
GUUCCGUUGGCGUAAUGGUAACGCAUCUCCCUCCCAAGGAGAAGACUGCGGGUUCGAGUCCCGUACGGAACG [G25A U35C] showed a yeast fitness of 0.942.
Work on GUUCCGUUGGCGUAAUGGUAACGCAUCUCCCUCCCAAGGAGAGGACUGCGGGUUUGAGUCCCGUACGGAACG [G25A U35C A43G C55U] yielded a yeast fitness of no more than 0.5.
GUUCCGUUGGCGUAAUGGUAACGCAUCUCCCUCCGAAGGAGAAGACUGCGGGUUCGAGUCCCGUACGGAACG [G25A U35G] showed a yeast fitness of 0.603.
In the case of GUUCCGUUGGCGUAAUGGUAACGCAUCUCCCUCCUAAGGAGAAGACCGCGGGUUCGAGUCCCGUACGGAACG [G25A U47C], the yeast fitness is reported as 0.93.
For GUUCCGUUGGCGUAAUGGUAACGCAUCUCCCUCCUAAGGAGAAGACCGCGGGUUCGAGUCCCGCACGGACCG [G25A U47C U64C A70C], the yeast fitness was 1.06.
For GUUCCGUUGGCGUAAUGGUAACGCAUCUCCCUCCUAAGGAGAAGACUGCGGGAUCGAGUCCCAUACGGAACG [G25A U53A G63A], the yeast fitness was 0.523.
For GUUCCGUUGGCGUAAUGGUAACGCAUCUCCCUCCUAAGGAGAAGACUGCGGGUCCGAGUCCCGUACGGAACG [G25A U54C], the yeast fitness was 0.87.
For GUUCCGUUGGCGUAAUGGUAACGCAUCUCCCUCCUAAGGAGAAGACUGCGGGUGCGAGUCCCGUACGGAACG [G25A U54G], the yeast fitness was 0.566.
For GUUCCGUUGGCGUAAUGGUAACGCAUCUCCCUCCUAAGGAGAAGACUGCGGGUUCGAGCCCCGUACGGAACG [G25A U59C], the yeast fitness was 0.775.
For GUUCCGUUGGCGUAAUGGUAACGCAUCUCCCUCCUAAGGAGAAGACUGCGGGUUCGAGUCCCGAACGGAACG [G25A U64A], the yeast fitness was 0.901.
Variant GUUCCGUUGGCGUAAUGGUAACGCAUCUCCCUCCUAAGGAGAAGACUGCGGGUUCGAGUCCCGCACGGAACG [G25A U64C] has a yeast fitness of 0.902.
With GUUCCGUUGGCGUAAUGGUAACGCCUCUCCCUCCUAAGGAGAAGACUGCGGGUUCGAGUCCCGUACGGAACG [G25C] the yeast fitness was 1.
In the case of GUUCCGUUGGCGUAAUGGUAACGCCUCUCCCUCCUCAGGAGAAGACUGCGGGUUCGAGUCCCGUACGGAACG [G25C A36C], the yeast fitness is reported as 0.718.
GUUCCGUUGGCGUAAUGGUAACGCCUCUCCCUCCUGAGGAGAAGACUGCGGGUUCGAGUCCCGUACGGAACG [G25C A36G] gave a yeast fitness of 0.864.
With GUUCCGUUGGCGUAAUGGUAACGCCUCUCCCUCCUGAGGAGAAGACUACGGGUUCGAGUACCGUACGGAACG [G25C A36G G48A C60A] the yeast fitness was no more than 0.5.
For GUUCCGUUGGCGUAAUGGUAACGCCUCUCCCUCCUUAGGAGAAGACUGCGGGUUCGAGUCCCGUACGGAACG [G25C A36U], the yeast fitness was 0.724.
Work on GUUCCGUUGGCGUAAUGGUAACGCCUCUCCCUCCUAGGGCGAAGACUGCGGGUUCGAGUCGCGUACGGAACG [G25C A37G A40C C61G] yielded a yeast fitness of no more than 0.5.
In the case of GUUCCGUUGGCGUAAUGGUAACGCCUCUCCCUCCUAAGGCGAAGACUGCGGGUUCGAGUCCCGUACGGAACG [G25C A40C], the yeast fitness is reported as 0.848.
Variant GUUCCGUUGGCGUAAUGGUAACGCCUCUCCCUCCUAAGGCGAAGACUGCGGGUUUGAGUCCCGUACGGAACG [G25C A40C C55U] has a yeast fitness of 0.708.
Variant GUUCCGUUGGCGUAAUGGUAACGCCUCUCCCUCCUAAGGGGAAGACUGCGGGUUCGAGUCCCGUACGGAACG [G25C A40G] has a yeast fitness of 0.645.
With GUUCCGUUGGCGUAAUGGUAACGCCUCUCCCUCCUAAGGGGAAGACUGCGGGUUCGCGUCCCGUACGGUCCG [G25C A40G A57C A69U A70C] the yeast fitness was no more than 0.5.
In the case of GUUCCGUUGGCGUAAUGGUAACGCCUCUCCCUCCUAAGGGGAAGACUGCGGGUUCGAGUCCCGUCCGGAACG [G25C A40G A65C], the yeast fitness is reported as 0.653.
GUUCCGUUGGCGUAAUGGUAACGCCUCUCCCUCCUAAGGUGCAGACUGCGGGUUCGAGUCACGUAUGGAACG [G25C A40U A42C C61A C66U] gave a yeast fitness of no more than 0.5.
GUUCCGUUGGCGUAAUGGUAACGCCUCUCCCUCCUAAGGUGCAGACUGCGGAUUCGAGUCCCGUACGGAACG [G25C A40U A42C G52A] showed a yeast fitness of no more than 0.5.
In the case of GUUCCGUUGGCGUAAUGGUAACGCCUCUCCCUCCUAAGGUGCAGACUGCGGAUUCGAGUCCCGCAUGGAACG [G25C A40U A42C G52A U64C C66U], the yeast fitness is reported as no more than 0.5.
GUUCCGUUGGCGUAAUGGUAACGCCUCUCCCUCCUAAGGUGAAGACUGUGGGUUCGAGUCCCGUACGGAACG [G25C A40U C49U] gave a yeast fitness of 0.66.
In the case of GUUCCGUUGGCGUAAUGGUAACGCCUCUCCCUCCUAAGGUGAAGACUCCGGGUUCGAGUCCCGUACGGAACG [G25C A40U G48C], the yeast fitness is reported as no more than 0.5.
Variant GUUCCGUUGGCGUAAUGGUAACGCCUCUCCCUCCUAAGGAGGAGACUGCGGGUUCGAGUCCCGUACGGAACG [G25C A42G] has a yeast fitness of 0.911.
Work on GUUCCGUUGGCGUAAUGGUAACGCCUCUCCCUCCUAAGGAGGAGCCCGCGGGUUCGAGUCCUGUACGGAACG [G25C A42G A45C U47C C62U] yielded a yeast fitness of no more than 0.5.
Work on GUUCCGUUGGCGUAAUGGUAACGCCUCUCCCUCCUAAGGAGGAGACUGCGGGUUUGAGUCCCGUACGGAACG [G25C A42G C55U] yielded a yeast fitness of no more than 0.5.
GUUCCGUUGGCGUAAUGGUAACGCCUCUCCCUCCUAAGGAGUAGAUUGCGGGUUCGAGUCCCGUACGGAACG [G25C A42U C46U] gave a yeast fitness of 0.502.
GUUCCGUUGGCGUAAUGGUAACGCCUCUCCCUCCUAAGGAGACGACUGCGGGUUCGAGUCCCGUACGGAACG [G25C A43C] showed a yeast fitness of 1.03.
With GUUCCGUUGGCGUAAUGGUAACGCCUCUCCCUCCUAAGGAGACGACUGCGGGUUCGAGUCCAGGAGGGAACG [G25C A43C C62A U64G C66G] the yeast fitness was no more than 0.5.
GUUCCGUUGGCGUAAUGGUAACGCCUCUCCCUCCUAAGGAGAUGACUGCGGGUUCGAGUCGCGUACCGAACG [G25C A43U C61G G67C] showed a yeast fitness of no more than 0.5.
